Measured values taken from paper PMC9057999 (RSC Advances, 2020).
Where two headings read alike, the source gives them in different places.

Assays:
fR-2 cells = assay: MTT cytotoxicity assay, normal epithelial cell line; assay type: cell-based; details: read-out: Normal (fR-2) IC50
Procedure, shortened: (§1)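 Human Colo-205, PC-3, THP-1 and A549 cancer cells and normal epithelial fR-2 cells were grown in RPMI-1640 or DMEM with 10% fetal calf serum, penicillin and streptomycin, at 37 °C in 5.0% CO2. After overnight attachment, cells were exposed to 0.07, 0.7, 7.0 and 70.0 μM test compound for 24 h, then to MTT (250 μg mL−1) for 3–4 h. OD was read at 570 nm. Growth (%) = test OD/untreated OD × 100. IC50 was taken from concentration–growth curves as the mean of triplicates.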

Colo-205 cells = assay: MTT cytotoxicity assay, colon; assay type: cell-based, human; details: read-out: Colon (Colo-205) IC50
Procedure, shortened: as §1

THP-1 cells = assay: MTT cytotoxicity assay, leukemia; assay type: cell-based, human; details: read-out: Leukemia (THP-1) IC50
Procedure, shortened: as §1

A549 cells = assay: MTT cytotoxicity assay, lung; assay type: cell-based, human; details: read-out: Lung (A549) IC50
Procedure, shortened: as §1

PC-3 cells = assay: MTT cytotoxicity assay, prostate; assay type: cell-based, human; details: read-out: Prostate (PC-3) IC50
Procedure, shortened: as §1

[1] = tested on: Colo-205, PC-3, THP-1, A549 and fR-2 cells; assay: MTT cytotoxicity assay, statements on the whole cell line panel; assay type: cell-based; details: Homo sapiens, 24 h, read-out: IC50 values (all tested cell lines)
Procedure, shortened: as §1

[2] = MTT, 24 h treatment, n = 3, mean ± SD

## CCOC(=O)C1=C(C)NC(=O)NC1c1ccc2c(c1)OCO2 (stereo not drawn) [Compound 21a, Ethyl-4-(benzo[d][1,3]dioxol-6-yl)-1,2,3,4-tetrahydro-6-methyl-2-oxopyrimidine-5-carboxylate]
fR-2 cells; FR2, 24 h
  IC50: > 70 µM
Colo-205 cells; Homo sapiens, COLO 205, 24 h
  IC50: 48.1 ± 2.1 µM
THP-1 cells; Homo sapiens, THP-1, 24 h
  IC50: > 70 µM
A549 cells; Homo sapiens, A549, 24 h
  IC50: > 70 µM
PC-3 cells; Homo sapiens, PC-3, 24 h
  IC50: > 70 µM

## CCOC(=O)C1=C(C)NC(=O)NC1C=Cc1cccc(OC)c1OC (stereo not drawn) [Compound 17a, Ethyl 4-(2,3-dimethoxystyryl)-1,2,3,4-tetrahydro-6-methyl-2-oxopyrimidine-5-carboxylate]
fR-2 cells; FR2, 24 h
  IC50: > 70 µM
Colo-205 cells; Homo sapiens, COLO 205, 24 h
  IC50: 38.2 ± 1.4 µM
THP-1 cells; Homo sapiens, THP-1, 24 h
  IC50: > 70 µM
A549 cells; Homo sapiens, A549, 24 h
  IC50: 26.4 ± 1.1 µM
PC-3 cells; Homo sapiens, PC-3, 24 h
  IC50: 47.9 ± 2.1 µM

## CCCCCC1NC(=O)NC(C)=C1C(=O)OCC (stereo not drawn) [Compound 8a]
fR-2 cells; [2]
  IC50: 67.2 ± 1.5 µM
Colo-205 cells; [2]
  IC50: 18.6 ± 1 µM
THP-1 cells; [2]
  IC50: 43.8 ± 1.4 µM
A549 cells; [2]
  IC50: 63.4 ± 1.1 µM
PC-3 cells; [2]
  IC50: 22.2 ± 1.6 µM

## CCOC(=O)C1=C(C)NC(=O)NC1C1=C(Cl)c2ccccc2CC1 (stereo not drawn) [Compound 12a, Ethyl-4-(1-chloro-3,4-dihydronaphthalen-2-yl)-6-methyl-2-oxo-1,2,3,4-tetrahydropyrimidine-5-carboxylate]
fR-2 cells; FR2, 24 h
  IC50: > 70 µM
Colo-205 cells; Homo sapiens, COLO 205, 24 h
  IC50: > 70 µM
[1]
  IC50: > 70 µM
THP-1 cells; Homo sapiens, THP-1, 24 h
  IC50: > 70 µM
A549 cells; Homo sapiens, A549, 24 h
  IC50: > 70 µM
PC-3 cells; Homo sapiens, PC-3, 24 h
  IC50: > 70 µM

## CCCCC1NC(=O)NC(C)=C1C(=O)OCC (stereo not drawn) [Compound 7a, Ethyl 4-butyl-1,2,3,4-tetrahydro-6-methyl-2-oxopyrimidine-5-carboxylate]
fR-2 cells; FR2, 24 h
  IC50: > 70 µM
Colo-205 cells; Homo sapiens, COLO 205, 24 h
  IC50: > 70 µM
[1]
  IC50: > 70 µM
THP-1 cells; Homo sapiens, THP-1, 24 h
  IC50: > 70 µM
A549 cells; Homo sapiens, A549, 24 h
  IC50: > 70 µM
PC-3 cells; Homo sapiens, PC-3, 24 h
  IC50: > 70 µM

## CC(=O)O[C@H]1C(=O)[C@@]2(C)[C@H]([C@H](OC(=O)c3ccccc3)[C@]3(O)C[C@H](OC(=O)[C@H](O)[C@@H](NC(=O)c4ccccc4)c4ccccc4)C(C)=C1C3(C)C)[C@]1(OC(C)=O)CO[C@@H]1C[C@@H]2O [Paclitaxel, reference compound]
A549 cells; Homo sapiens, A549, 24 h
  IC50: 5.1 ± 0.4 µM
PC-3 cells; Homo sapiens, PC-3, 24 h
  IC50: 0.048 ± 0.008 µM

## CCOC(=O)C1=C(C)NC(=O)NC1C(C)=CCc1cc2oc(=O)ccc2cc1OC (stereo not drawn) [Compound 5a, Ethyl 4-(4-(6-methoxy-2-oxo-2H-chromen-7-yl)but-2-en-2-yl)-6-methyl-2-oxo-1,2,3,4-tetrahydropyrimidine-5-carboxylate]
fR-2 cells; FR2, 24 h
  IC50: 68.8 ± 1.1 µM
Colo-205 cells; Homo sapiens, COLO 205, 24 h
  IC50: 37.6 ± 1.1 µM
THP-1 cells; Homo sapiens, THP-1, 24 h
  IC50: 65.8 ± 1.4 µM
A549 cells; Homo sapiens, A549, 24 h
  IC50: 67.8 ± 1.7 µM
PC-3 cells; Homo sapiens, PC-3, 24 h
  IC50: 40.8 ± 1.7 µM

## CCOC(=O)C1=C(C)NC(=O)NC1C=Cc1cccc(O)c1 (stereo not drawn) [Compound 10a, Ethyl-4-(3-hydroxystyryl)-1,2,3,4-tetrahydro-6-methyl-2-oxopyrimidine-5-carboxylate]
fR-2 cells; FR2, 24 h
  IC50: > 70 µM
Colo-205 cells; Homo sapiens, COLO 205, 24 h
  IC50: > 70 µM
THP-1 cells; Homo sapiens, THP-1, 24 h
  IC50: 42.1 ± 1.7 µM
A549 cells; Homo sapiens, A549, 24 h
  IC50: > 70 µM
PC-3 cells; Homo sapiens, PC-3, 24 h
  IC50: 29.4 ± 1.2 µM

## CCOC(=O)C1=C(C)NC(=O)NC1/C=C/c1ccc2c(c1)OCO2 (stereo not drawn) [Compound 20a, Ethyl-4-((E)-2-(benzo[d][1,3]dioxol-6-yl)vinyl)-1,2,3,4-tetrahydro-6-methyl-2-oxo pyrimidine-5-carboxylate]
fR-2 cells; [2]
  IC50: 68.7 ± 1.1 µM
Colo-205 cells; [2]
  IC50: 23.4 ± 1.4 µM
THP-1 cells; [2]
  IC50: > 70 µM
A549 cells; [2]
  IC50: > 70 µM
PC-3 cells; [2]
  IC50: > 70 µM

## CCOC(=O)C1=C(C)NC(=O)NC1C=Cc1ccc(OC)cc1OC (stereo not drawn) [Compound 19a, Ethyl-4-(2,4-dimethoxystyryl)-1,2,3,4-tetrahydro-6-methyl-2-oxopyrimidine-5-carboxylate]
fR-2 cells; FR2, 24 h
  IC50: > 70 µM
Colo-205 cells; Homo sapiens, COLO 205, 24 h
  IC50: 33.7 ± 1.8 µM
THP-1 cells; Homo sapiens, THP-1, 24 h
  IC50: > 70 µM
A549 cells; Homo sapiens, A549, 24 h
  IC50: 47.8 ± 2.4 µM
PC-3 cells; Homo sapiens, PC-3, 24 h
  IC50: > 70 µM

## O=c1[nH]cc(F)c(=O)[nH]1 [5-Fluorouracil, reference compound]
fR-2 cells; FR2, 24 h
  IC50: 335 ± 3.8 µM
Colo-205 cells; Homo sapiens, COLO 205, 24 h
  IC50: 33.9 ± 1.9 µM

## CCOC(=O)C1=C(C)NC(=O)NC1c1ccc2c(c1)CCC(C)(C)O2 (stereo not drawn) [Compound 14a, Ethyl-1,2,3,4-tetrahydro-6-methyl-4-(2,2-dimethylchroman-6-yl)-2-oxo-pyrimidine-5-carboxylate]
fR-2 cells; FR2, 24 h
  IC50: > 70 µM
Colo-205 cells; Homo sapiens, COLO 205, 24 h
  IC50: > 70 µM
THP-1 cells; Homo sapiens, THP-1, 24 h
  IC50: > 70 µM
A549 cells; Homo sapiens, A549, 24 h
  IC50: > 70 µM
PC-3 cells; Homo sapiens, PC-3, 24 h
  IC50: > 70 µM

## CCOC(=O)C1=C(C)NC(=O)NC1/C(CC(=O)OC)=C(\Cl)c1ccc(OC)c(OC)c1 (stereo not drawn) [Compound 13a, Ethyl-4-((Z)-3-(methoxycarbonyl)-1-chloro-1-(3,4-dimethoxyphenyl)prop-1-en-2-yl)-1,2,3,4-tetrahydro-6-methyl-2-oxopyrimidine-5-carboxylate]
fR-2 cells; FR2, 24 h
  IC50: 67.6 ± 2.5 µM
Colo-205 cells; Homo sapiens, COLO 205, 24 h
  IC50: 59.4 ± 1.6 µM
THP-1 cells; Homo sapiens, THP-1, 24 h
  IC50: 23.2 ± 1.4 µM
A549 cells; Homo sapiens, A549, 24 h
  IC50: 30.3 ± 2.9 µM
PC-3 cells; Homo sapiens, PC-3, 24 h
  IC50: 35.4 ± 2.2 µM

## CCCC1NC(=O)NC(C)=C1C(=O)OCC (stereo not drawn) [Compound 6a, Ethyl 1,2,3,4-tetrahydro-6-methyl-2-oxo-4-propylpyrimidine-5-carboxylate]
fR-2 cells; FR2, 24 h
  IC50: > 70 µM
Colo-205 cells; Homo sapiens, COLO 205, 24 h
  IC50: > 70 µM
[1]
  IC50: > 70 µM
THP-1 cells; Homo sapiens, THP-1, 24 h
  IC50: > 70 µM
A549 cells; Homo sapiens, A549, 24 h
  IC50: > 70 µM
PC-3 cells; Homo sapiens, PC-3, 24 h
  IC50: > 70 µM

## CCOC(=O)C1=C(C)NC(=O)NC1C1=Cc2ccccc2CC1 (stereo not drawn) [Compound 11a, Ethyl-4-(3,4-dihydronaphthalen-2-yl)-6-methyl-2-oxo-1,2,3,4-tetrahydropyrimidine-5-carboxylate]
fR-2 cells; FR2, 24 h
  IC50: > 70 µM
Colo-205 cells; Homo sapiens, COLO 205, 24 h
  IC50: > 70 µM
THP-1 cells; Homo sapiens, THP-1, 24 h
  IC50: > 70 µM
A549 cells; Homo sapiens, A549, 24 h
  IC50: > 70 µM
PC-3 cells; Homo sapiens, PC-3, 24 h
  IC50: 29.3 ± 1.3 µM

## CCOC(=O)C1=C(C)NC(=O)NC1/C=C\c1ccc2c(c1)CCC(C)(C)O2 (stereo not drawn) [Compound 15a, Ethyl-1,2,3,4-tetrahydro-6-methyl-4-((Z)-2-(2,2-dimethylchroman-6-yl)vinyl)-2-oxo-pyrimidine-5-carboxylate]
fR-2 cells; FR2, 24 h
  IC50: > 70 µM
Colo-205 cells; Homo sapiens, COLO 205, 24 h
  IC50: 27.3 ± 1.8 µM
THP-1 cells; Homo sapiens, THP-1, 24 h
  IC50: > 70 µM
A549 cells; Homo sapiens, A549, 24 h
  IC50: > 70 µM
PC-3 cells; Homo sapiens, PC-3, 24 h
  IC50: > 70 µM

## COc1cccc2c1C(=O)c1c(O)c3c(c(O)c1C2=O)C[C@@](O)(C(=O)CO)C[C@@H]3O[C@H]1C[C@H](N)[C@H](O)[C@H](C)O1 [Doxorubicin, reference compound]
THP-1 cells; Homo sapiens, THP-1, 24 h
  IC50: 0.018 ± 0.004 µM

## CCCCCCC1NC(=O)NC(C)=C1C(=O)OCC (stereo not drawn) [Compound 9a, Ethyl-4-hexyl-1,2,3,4-tetrahydro-6-methyl-2-oxo-pyrimidine-5-carboxylate]
fR-2 cells; FR2, 24 h
  IC50: > 70 µM
Colo-205 cells; Homo sapiens, COLO 205, 24 h
  IC50: > 70 µM
[1]
  IC50: > 70 µM
THP-1 cells; Homo sapiens, THP-1, 24 h
  IC50: > 70 µM
A549 cells; Homo sapiens, A549, 24 h
  IC50: > 70 µM
PC-3 cells; Homo sapiens, PC-3, 24 h
  IC50: > 70 µM

## CCOC(=O)C1=C(C)NC(=O)NC1C=Cc1cc(OC)c(OC)c(OC)c1 (stereo not drawn) [Compound 18a, Ethyl 4-(3,4,5-trimethoxystyryl)-1,2,3,4-tetrahydro-6-methyl-2-oxopyrimidine-5-carboxylate]
fR-2 cells; FR2, 24 h
  IC50: > 70 µM
Colo-205 cells; Homo sapiens, COLO 205, 24 h
  IC50: > 70 µM
[1]
  IC50: > 70 µM
THP-1 cells; Homo sapiens, THP-1, 24 h
  IC50: > 70 µM
A549 cells; Homo sapiens, A549, 24 h
  IC50: > 70 µM
PC-3 cells; Homo sapiens, PC-3, 24 h
  IC50: > 70 µM
